Screening data: PubChem, The Scripps Research Institute Molecular Screening Center
Most compounds without a hit are left out; they make up all but 3.6% or so of the library.
VIM-2 inhibitor – inhibitors of Pseudomonas aeruginosa VIM-2 metallo-beta-lactamase; purified VIM-2, nitrocefin hydrolysis, epi-absorbance fluorescence; inhibition, % at 5.6 µM; actives 0.89% (n = 290,000); AID 1527;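 active means inhibition above the mean of all tested compounds plus 3 SD, cutoff set per screening run, cut at about 7.5% in these data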;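 further: red hydrolysis product quenches plate fluorescence so inhibitors raise well fluorescence; 0% = enzyme with DMSO and 100% = DMSO without enzyme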
IMP-1 inh – blocks Pseudomonas aeruginosa IMP-1 metallo-beta-lactamase. purified IMP-1, nitrocefin hydrolysis, epi-absorbance fluorescence. inhibition, % at 5.6 µM. actives 0.45% (n = 290,000). AID 1556;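 active means inhibition above the mean plus 3 SD of all compounds in the same screening run, cut at about 4.5% in these data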;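 further: 0% = IMP-1 with DMSO and 100% = DMSO wells lacking enzyme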
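System: Purified recombinant IMP-1 metallo-beta-lactamase enzyme | Measured by: Fluorescence quenching readout, ex 480/em 530 nm | Replication: Singlicate | Incubation: 15 min preincubation plus 25 min reaction at 25 °C | Evaluation: Percent inhibition from optical density relative to buffer-blank wells | Benchmarks: DMSO with and without IMP-1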
PAFAH2 inh – PAFAH2 (human) inhibition | Q99487 | recombinant PAFAH2, FP-rhodamine activity probe, fluorescence polarization | inhibition, % at 3.39 µM | actives 0.99% (n = 340,000) | AID 492956;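 active means inhibition above the mean over all tested compounds plus 3 SD, cut at about 30% in these data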;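 further: inhibitors block probe labeling of enzyme so polarization drops; 0% = enzyme with DMSO and 100% = wells lacking PAFAH2 protein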
PAFAH1B3 inh – PAFAH1B3 (human) inhibition; actives 0.28% (n = 340,000); inhibition, % at 3.39 µM; recombinant PAFAH1B3, FP-rhodamine probe, fluorescence polarization;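 active means inhibition above the screen-wide average of all tested compounds plus 3 SD, cut at about 25% in these data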;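 further: 0% = enzyme with DMSO only and 100% = wells lacking PAFAH1B3 protein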
Target sequence (Q15102 whole entry, looked up): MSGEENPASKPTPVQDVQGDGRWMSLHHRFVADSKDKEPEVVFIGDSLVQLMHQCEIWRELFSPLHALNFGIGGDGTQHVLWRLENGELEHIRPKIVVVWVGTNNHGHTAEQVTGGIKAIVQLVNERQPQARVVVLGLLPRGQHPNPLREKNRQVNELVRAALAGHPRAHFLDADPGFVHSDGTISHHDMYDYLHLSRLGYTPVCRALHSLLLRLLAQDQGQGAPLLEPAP
pPAFAH FP inh – pPAFAH (human) enzyme inhibition; recombinant pPAFAH, FP-rhodamine probe fluorescence polarization; inhibition, % at 3.39 µM; actives 1.5% (n = 330,000);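 active means inhibition above the mean inhibition across the screen plus 3 SD, cut at about 25% in these data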;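 further: inhibitors block binding of the rhodamine activity-based probe so polarization drops; 0% = enzyme with DMSO and 100% = wells lacking pPAFAH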
Target sequence (Q13093 whole entry, looked up): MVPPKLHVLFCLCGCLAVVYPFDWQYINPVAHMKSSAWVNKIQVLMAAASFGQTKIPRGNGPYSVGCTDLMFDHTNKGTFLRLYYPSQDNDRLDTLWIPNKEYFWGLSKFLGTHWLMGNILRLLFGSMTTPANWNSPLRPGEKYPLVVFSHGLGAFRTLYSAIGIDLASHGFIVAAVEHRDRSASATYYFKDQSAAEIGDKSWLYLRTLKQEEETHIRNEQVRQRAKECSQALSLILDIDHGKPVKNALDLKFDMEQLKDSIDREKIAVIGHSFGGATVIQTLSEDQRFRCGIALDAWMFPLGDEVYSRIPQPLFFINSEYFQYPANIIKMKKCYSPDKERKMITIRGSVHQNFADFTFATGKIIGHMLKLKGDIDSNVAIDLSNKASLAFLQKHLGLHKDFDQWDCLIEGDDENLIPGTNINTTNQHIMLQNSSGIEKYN
PAFAH1B2 FP inh – PAFAH1B2 (human) inhibition; P68402; recombinant PAFAH1B2, FP-rhodamine activity probe, fluorescence polarization; inhibition, % at 3.39 µM; actives 1.2% (n = 340,000); AID 492953;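 active means inhibition above the mean of all tested compounds plus 3 SD, cut at about 24% in these data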;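 further: 0% = enzyme with DMSO and 100% = wells lacking PAFAH1B2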
* hit, by the source's call; nt = no result given.

SMILES	VIM-2 inhibitor	IMP-1 inh	PAFAH2 inh	PAFAH1B3 inh	pPAFAH FP inh	PAFAH1B2 FP inh
CC(O)c1nc2ccccc2n1CCCCOc1ccccc1 (configuration not stated)	5.7	37.6*	-2.6	6.0	2.1	0.2
S=c1[nH]nc(COc2ccccc2)n1/N=C/c1ccc(Cl)cc1	-3.0	-1.5	2.4	13.5	nt	15.6
CCC(C)c1ccc(C(C)NC(=S)NCc2ccc(F)cc2)cc1 (configuration not stated)	-4.8	-2.5	-2.0	-5.4	-1.2	24.4*
CCCN1CCN(CCCNC(=O)c2cc3c(=O)oc4ccc(C)cc4c3s2)CC1	11.5*	-3.4	-7.9	1.2	2.6	-5.1
N#Cc1c(N2CCSCC2)nsc1-c1ccccc1Cl	-1.9	-0.8	7.6	4.9	nt	4.5
CCOC(=O)C1CCN(c2cc3c(cc2NC(=O)c2ccccc2OCC)n(C)c(=O)n3C)CC1	-0.4	-1.9	12.6	4.7	31.2*	6.8
N#CC1=C(N)OC2=C(CC/C2=C\c2ccccc2)C1c1ccccc1 (configuration not stated)	-2.3	5.2*	-2.7	-20.6	10.2	-14.3
CC(C)C[C@H]1CNC(=O)C(=O)N1CC1CCN(CCc2ccc(-c3ccccc3)cc2)CC1	nt	nt	-0.6	5.1	nt	-3.9
COC(=O)c1cc(C)nc2c1C(=O)C(=O)C=C2N1CCOCC1	-3.1	-5.2	55.6*	73.0*	6.1	28.3*
O=C1Nc2ccccc2N(O)N1c1cc(-c2ccccc2)[nH]n1	-4.5	-2.4	0.6	3.1	10.1	2.1
O=C(c1cccc(S(=O)(=O)NCc2ccccc2)c1)N1CCN(c2ccccc2Cl)CC1	nt	nt	4.0	7.0	nt	8.0
C=CCn1c(SCC(=O)Nc2ccc(OC)cc2)nc2c([nH]c3ccccc32)c1=O	-1.0	0.1	-7.4	3.4	-5.2	-7.8
Cc1c(CCC(=O)NCCCn2ccnc2)c(=O)oc2c(C)c3oc4c(c3cc12)CCCC4	9.6*	-3.2	8.6	0.8	9.3	-1.6
COc1ccccc1-n1c(SCC(=O)N2CCOCC2)nc(O)c(Cc2ccccc2)c1=O	-1.1	-1.2	9.5	-3.8	8.3	-0.9
CCOC(=O)c1ccc(NC(=O)C2(c3ccc(Cl)cc3)CCCC2)cc1	-2.5	-1.5	-8.9	-1.3	-1.8	29.3*
COC(=O)c1ccc(NC(=S)Nc2ccccc2)cc1	-3.1	-1.3	-0.4	-3.0	3.0	0.9
O=C(Nc1ccccc1Cl)ON=C1c2ccccc2-c2ccccc21	2.2	0.1	-1.0	25.7*	-4.9	2.9
Nc1nc(NCC(=O)O)nc(NCc2ccccc2)c1[N+](=O)[O-]	-1.9	-1.7	-1.1	10.4	4.3	27.7*
Cc1n[nH]c(=S)n1/N=C/c1ccc(OCc2ccc(Cl)cc2)cc1	-2.6	-4.8	9.5	5.8	4.6	28.2*
CCOc1ccc(OCCC(=O)OCC(=O)NC2CCCCC2)cc1	-1.4	0.7	6.8	22.2	30.5*	6.5
Clc1ccc(Cn2c(/C=C/c3ccco3)nc3ccccc32)cc1	-3.8	-0.3	-1.0	-11.0	32.8*	-7.6
N#Cc1c(SCC(=O)Nc2ccccc2C(F)(F)F)sc2c(O)cc(=O)[nH]c12	-3.5	-3.8	6.8	9.2	27.3*	5.5
Cn1cccc1C(=O)OCC(=O)Nc1ccc2c(c1)OCO2	0.0	-1.7	27.1	-4.5	0.1	-0.4
CCOC(=O)C1CCN(C(=O)COC(=O)Cc2ccc(Cl)cc2)CC1	-3.8	-1.9	11.1	6.0	30.3*	8.3
CCON1C(=O)C2(CCCCC2)C(=O)C12C=CCCC2 (configuration not stated)	nt	nt	0.7	5.0	nt	13.9
SMILES	VIM-2 inhibitor	IMP-1 inh	PAFAH2 inh	PAFAH1B3 inh	pPAFAH FP inh	PAFAH1B2 FP inh
COc1ccccc1-n1c(SCC(=O)N2CCOCC2)nc(O)cc1=O	-1.3	-2.4	-0.5	6.9	33.8*	-3.7
CCc1cc2c(=O)n(Cc3ccco3)c(SCC(=O)N3CCCc4ccccc43)nc2s1	3.0	6.0*	0.5	2.4	4.0	-1.9
CCOC(=O)C1CCN(C2=NC(=O)/C(=C/c3ccc(OC)c(OC)c3)S2)CC1	-1.7	-2.6	-1.2	8.7	0.6	3.6
CCOc1ccc(NS(=O)(=O)c2ccc(-c3cnc(C4CC4)o3)cc2)cc1	-0.8	-0.6	0.3	2.7	31.3*	8.5
Cc1cccc(NC(=O)/C(C#N)=C/c2ccc(F)cc2)n1	-1.9	-3.4	2.0	3.4	13.6	8.1
O=C(NCCCSc1ccccc1)c1cc(Cl)ccc1O	-0.3	-2.1	10.6	1.4	nt	11.8
CN(C(=O)c1cccc(NC(=O)Cc2cccc(NC(=O)C3CCN(C(=O)CCc4ccccc4)CC3)c2)c1)C1CC1	nt	nt	1.6	2.8	nt	6.8
Cc1c(C=O)c2ccccn2c1C(=O)c1cccs1	8.3*	-1.9	15.7	-1.7	9.0	3.8
CCOc1ccc(N2C(=O)S/C(=C\c3ccc(O)c(OCC)c3)C2=O)cc1	-2.3	-3.8	2.1	10.5	13.3	6.4
Brc1ccccc1C1=Nn2c(nnc2-c2ccco2)SC1	8.0*	-2.5	4.8	1.3	7.2	5.2
Cc1ccc(O)c(Nc2nc(-c3ccccc3)nc3ccccc23)c1	-0.1	-2.2	-2.7	1.6	4.1	-2.7
CC(C)CC1=C/C(=C/c2ccc(-c3ccccc3)o2)C(=O)O1	-2.8	4.9*	26.8	1.8	29.1*	0.5
COc1cc(N)ccc1NC(=O)c1cc2ccccc2o1	2.2	7.5*	4.2	11.7	-4.1	-2.5
Cc1cc(C(=O)O)ccc1N/C=C1\CCCC(C)C1=O (configuration not stated)	-3.1	-1.4	5.2	0.9	-2.4	1.9
CCOc1ccc(NS(=O)(=O)c2ccc(C(=O)NNC(=O)c3ccccc3O)cc2)cc1	nt	nt	-0.5	0.5	26.1*	3.0
Cc1cc(Cl)ccc1OCCCC(=O)NNC(=O)c1ccccc1O	nt	nt	2.0	14.9	28.8*	13.0
CCOCC(=O)OCC(=O)Nc1cc(OC)c([N+](=O)[O-])cc1C	-5.3	-4.2	7.8	12.1	3.1	2.1
CCn1c(=N)c(C(=O)NC)cc2c(=O)n3cccc(C)c3nc21	nt	nt	7.4	-2.5	nt	2.8
Cc1ccnc(NS(=O)(=O)c2ccc(NC(=O)C34CC5CC(CC(C5)C3)C4)cc2)n1	-0.2	0.6	3.3	2.8	4.3	17.5
CO[C@H]1O[C@@H]2O[C@@]3(C)CC[C@H]4[C@H](C)CC[C@@H]([C@H]1C)[C@@]24OO3	nt	nt	nt	nt	-1.4	nt
O=c1c(O)c(-c2ccc(O)c(O)c2)oc2cc(O)ccc12	nt	nt	66.4*	37.6*	nt	14.9
O=C(N/N=C/c1cc(Cl)cc([N+](=O)[O-])c1O)c1cc(-c2ccccn2)nc2ccccc12	-2.9	-2.5	5.7	2.2	26.7*	2.8
C[C@@H]1CN([C@@H](C)CO)C(=O)c2cc(NS(=O)(=O)c3cccs3)ccc2O[C@H]1CN(C)Cc1ccc(C(F)(F)F)cc1	nt	nt	4.2	8.5	27.3*	5.3
CC(=O)c1nn(-c2cccc(Br)c2)cc1C(=O)c1ccco1	0.5	-4.5	5.2	8.1	25.2*	-3.7
O=c1[nH]c(Cc2cccs2)nc2ccccc12	1.6	-2.5	-3.4	0.8	3.7	0.6
NNC(=O)c1nn(-c2ccc(Cl)cc2)cc1O	-3.3	-3.0	-9.8	8.4	34.5*	2.4
